Results: ChEMBL document CHEMBL1649277, “Inhibition of herpesvirus replication by 5-substituted 4'-thiopyrimidine nucleosides” (Antimicrob Agents Chemother, 2009)
pEC50, pIC50: −log10 of the molar value.

Assays:
Human alphaherpesvirus 2 [1] = test: Selectivity ratio of EC50 for 4'-thioIDU-resistant HSV2 infected in HFF to EC50 for HSV2 MS infected in HFF; format: functional
[2] = Antiviral activity against Human herpesvirus 6 GS infected in human HSB2 cells assessed as decrease in viral DNA accumulation after 7 days; format: functional, cell-based, Human herpesvirus 6 (strain GS); conditions: Human betaherpesvirus 6A, HSB2, 168 h
Outline: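 HSB-2 cells (2 × 10^4/well) in RPMI 1640 with 10% FBS were infected with HHV-6A strain GS, with compound dilutions in triplicate wells, at 37°C for 7 days. Total DNA was denatured and immobilized on nylon. Viral DNA accumulation was measured by digoxigenin-labeled DNA probe hybridization and anti-hapten antibody detection.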

Human alphaherpesvirus 2 [3] = test: Antiviral activity against 4'-thioIDU-resistant HSV2 infected in HFF after 3 days by plaque reduction assay; format: functional, organism-based; conditions: Human alphaherpesvirus 2, 72 h
Outline: (§1)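 Confluent HFF monolayers (passage <10) were infected in triplicate wells at 20–30 plaques per well, with 1 h adsorption and rocking every 15 min. Six serial dilutions (top 100 μM) were made in MEM with 2% FBS and pooled human immunoglobulin. Cells were incubated 3 days and stained with crystal violet. Plaques were counted, and EC50 was interpolated from plaque reduction.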

Human betaherpesvirus 5 [4] = test: Antiviral activity against human cytomegalovirus AD169 infected in HFF assessed as decrease in viral DNA accumulation after 8 to 10 days; format: functional, organism-based; conditions: Human betaherpesvirus 5, AD169
Human alphaherpesvirus 2 [5] = test: Antiviral activity against HSV2 harboring frameshift mutation in TK infected in HFF after 3 days by plaque reduction assay; format: functional, organism-based; conditions: Human alphaherpesvirus 2, 72 h; outline: as §1
Human alphaherpesvirus 2 [6] = test: Antiviral activity against HSV2 MS infected in HFF assessed as decrease in viral DNA accumulation after 3 days; format: functional, organism-based; conditions: Human alphaherpesvirus 2, MS, 72 h
Human gammaherpesvirus 8 = test: Antiviral activity against Human herpesvirus 8 infected in human BCBL1 cells assessed as decrease in viral DNA accumulation after 7 days; format: functional, organism-based; conditions: Human gammaherpesvirus 8, BCBL1, 168 h
Outline: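 BCBL1 cells in RPMI 1640 with 10% FBS were induced to lytic replication with phorbol 12-myristate 13-acetate (100 ng/ml final). Compound was tested in triplicate wells up to 100 μM for 7 days at 37°C. Total DNA was purified and viral DNA quantified by TaqMan qPCR. EC50 is the concentration giving 50% reduction of DNA accumulation.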

Human alphaherpesvirus 3 = test: Antiviral activity against VZV Ellan infected in HFF assessed as decrease in viral DNA accumulation after 8 to 10 days; format: functional, organism-based; conditions: Human alphaherpesvirus 3, Ellan
[7] = Cytotoxicity against HFF after 3 days by MTS assay; format: cell-based; conditions: human, HFF cells
Human alphaherpesvirus 2 [8] = test: Antiviral activity against HSV2 MS infected in HFF after 3 days by plaque reduction assay; format: functional, organism-based; conditions: Human alphaherpesvirus 2, MS, 72 h
Outline: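 Confluent primary HFF monolayers (passage <10), triplicate wells, virus dosed at 20–30 plaques/well. Adsorption was 1 h with rocking every 15 min. Six serial dilutions, top 100 μM, were made in MEM with 2% FBS plus pooled human immunoglobulin. After 3 days, wells were stained with 0.1% crystal violet in 20% methanol and plaques counted microscopically. EC50 was interpolated.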

Human alphaherpesvirus 1 [9] = test: Antiviral activity against HSV1 E377 infected in HFF assessed as decrease in viral DNA accumulation after 3 days; format: functional, organism-based; conditions: Human alphaherpesvirus 1, E377, 72 h
Human gammaherpesvirus 4 = test: Antiviral activity against Epstein-Barr virus infected in human Akata cells assessed as decrease in viral DNA accumulation after 72 hrs; format: functional, organism-based; conditions: human gammaherpesvirus 4, Akata
Outline: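 Latent Akata cells in RPMI 1640 with 10% FBS were induced to productive infection with 50 μg/ml goat anti-human IgG, 4 × 10^4 cells per well, with compound at 100–0.032 μM. After 72 h, NaOH/NaCl denaturation was followed by nylon membrane blotting. Viral DNA was quantified by digoxigenin-labeled probe hybridization and anti-hapten antibody detection.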

[10] = Selectivity index, ratio of CC50 for HFF to EC50 for HSV2 MS infected in HFF
Human betaherpesvirus 5 [11] = test: Antiviral activity against human cytomegalovirus PFAB300 harboring UL54 L724V mutant gene infected in HFF after 8 to 10 days by plaque reduction assay; format: functional, organism-based; conditions: Human betaherpesvirus 5, PFAB300
Outline: (§2)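 Plaque reduction in confluent HFF with six serial dilutions (top 100 μM) and no immunoglobulin added. Virus was adsorbed 1 h on triplicate wells. Cells were incubated 8 days, stained with 0.017% neutral red in PBS, and plaques counted. EC50 is the concentration reducing plaque number by 50%.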

Human betaherpesvirus 5 [12] = test: Antiviral activity against human cytomegalovirus 759D100 harboring deletion mutation in UL97 gene and UL54 A987G mutant gene infected in HFF after 8 to 10 days by plaque reduction assay; format: functional, organism-based; conditions: Human betaherpesvirus 5, 759D100; outline: as §2
Human betaherpesvirus 5 [13] = test: Antiviral activity against human cytomegalovirus AD169 infected in HFF after 8 to 10 days by plaque reduction assay; format: functional, organism-based; conditions: Human betaherpesvirus 5, AD169
Outline: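 Plaque reduction on confluent HFF monolayers in triplicate wells: 1 h adsorption, then six serial compound dilutions (top 100 μM) in MEM with 2% FBS, no immunoglobulin. Incubation was 8 days for HCMV and 10 days for VZV. Plaques were stained with 0.017% neutral red in PBS and counted microscopically. EC50 was interpolated at 50% plaque reduction.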

Human betaherpesvirus 5 [14] = test: Antiviral activity against human cytomegalovirus RC314 harboring UL97 K355M mutant gene infected in HFF after 8 to 10 days by plaque reduction assay; format: functional, organism-based; conditions: Human betaherpesvirus 5, RC314; outline: as §2
Human betaherpesvirus 5 [15] = test: Antiviral activity against human cytomegalovirus VR4955 harboring UL54 T700A mutant gene infected in HFF after 8 to 10 days by plaque reduction assay; format: functional, organism-based; conditions: Human betaherpesvirus 5, VR4955; outline: as §2
Human betaherpesvirus 5 [16] = test: Antiviral activity against human cytomegalovirus 1117 harboring UL54 K513N mutant gene infected in HFF after 8 to 10 days by plaque reduction assay; format: functional, organism-based; conditions: Human betaherpesvirus 5, 1117; outline: as §2
Human betaherpesvirus 5 [17] = test: Antiviral activity against human cytomegalovirus C8914-6 harboring UL97 I244V, L595F and UL54 L501F mutant gene infected in HFF after 8 to 10 days by plaque reduction assay; format: functional, organism-based; conditions: Human betaherpesvirus 5, C8914-6; outline: as §2
HFF = test: Antiproliferative activity against HFF after 3 days by Coulter counting analysis; format: cell-based; conditions: Homo sapiens, 72 h
Outline: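 HFF seeded at 2.5 × 10^4 cells/well and allowed 24 h before compound dilutions in growth medium were added. Cells were incubated 72 h at 37°C, detached with trypsin-EDTA, and viable cells counted with a Coulter Counter in triplicate wells. The mean cell number gave the concentration reducing cell number by 50%.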

Human alphaherpesvirus 1 [18] = test: Antiviral activity against HSV1 DM2.1 harboring frameshift mutation in TK infected in HFF after 3 days by plaque reduction assay; format: functional, organism-based; conditions: Human alphaherpesvirus 1, DM2.1, 72 h; outline: as §1
Human alphaherpesvirus 1 [19] = test: Antiviral activity against HSV1 SC16-S1 harboring TK A265T/C336Y mutant gene infected in HFF after 3 days by plaque reduction assay; format: functional, organism-based; conditions: Human alphaherpesvirus 1, SC16-S1, 72 h; outline: as §1
Human alphaherpesvirus 1 [20] = test: Antiviral activity against HSV1 B-2006 harboring frameshift mutation at Q185 in TK infected in HFF after 3 days by plaque reduction assay; format: functional, organism-based; conditions: Human alphaherpesvirus 1, B-2006, 72 h; outline: as §1
Human alphaherpesvirus 2 [21] = test: Antiviral activity against HSV2 13077 harboring TK R223H mutant gene infected in HFF after 3 days by plaque reduction assay; format: functional, organism-based; conditions: Human alphaherpesvirus 2, 13077, 72 h; outline: as §1
Human alphaherpesvirus 1 [22] = test: Antiviral activity against HSV1 E377 infected in HFF after 3 days by plaque reduction assay; format: functional, organism-based; conditions: Human alphaherpesvirus 1, E377, 72 h; outline: as §1
Human alphaherpesvirus 1 [23] = test: Antiviral activity against HSV1 PAA5 harboring polymerase R842S mutant gene infected in HFF after 3 days by plaque reduction assay; format: functional, organism-based; conditions: Human alphaherpesvirus 1, PAA5, 72 h; outline: as §1
Human alphaherpesvirus 2 [24] = test: Antiviral activity against HSV2 11680 harboring TK R223H mutant gene infected in HFF after 3 days by plaque reduction assay; format: functional, organism-based; conditions: Human alphaherpesvirus 2, 11680, 72 h; outline: as §1
Human alphaherpesvirus 2 [25] = test: Antiviral activity against HSV2 12247 harboring TK C337Y mutant gene infected in HFF after 3 days by plaque reduction assay; format: functional, organism-based; conditions: Human alphaherpesvirus 2, 12247, 72 h; outline: as §1
Human alphaherpesvirus 2 [26] = test: Antiviral activity against HSV2 AG-3 harboring TK Q105P mutant gene infected in HFF after 3 days by plaque reduction assay; format: functional, organism-based; conditions: Human alphaherpesvirus 2, AG-3, 72 h; outline: as §1

Structure (SMILES): Nc1ccn(C[C@@H](CO)OCP(=O)(O)O)c(=O)n1.O.O [CIDOFOVIR]
- Ratio EC50 (Human alphaherpesvirus 2 [1]): 1.3
- pEC50 [2]: 5.57
- pEC50 (Human alphaherpesvirus 2 [3]): 5.33
- pEC50 (Human betaherpesvirus 5 [4]): 6.40
- pEC50 (Human alphaherpesvirus 2 [5]): 5.92
- pEC50 (Human alphaherpesvirus 2 [6]): 5.29
- pEC50 (Human gammaherpesvirus 8): 7.19
- pEC50 (Human alphaherpesvirus 3): 6.30
- CC50 at 72 h [7]: > 100 µM
- pEC50 (Human alphaherpesvirus 2 [8]): 5.02
- pEC50 (Human alphaherpesvirus 1 [9]): 5.26
- pEC50 (Human gammaherpesvirus 4): 6.32

Structure (SMILES): Nc1ccn([C@@H]2S[C@H](CO)[C@@H](O)[C@@H]2O)c(=O)n1 [THIARABINE]
- Ratio CC50/EC50 [10]: > 110
- CC50 at 72 h [7]: > 100 µM
- pEC50 (Human alphaherpesvirus 2 [8]): 6.05

Structure (SMILES): Nc1nc2c(ncn2COC(CO)CO)c(=O)[nH]1 [GANCICLOVIR]
- pEC50 (Human betaherpesvirus 5 [11]): 5.01
- pEC50 (Human betaherpesvirus 5 [12]): 3.64
- pEC50 (Human betaherpesvirus 5 [13]): 5.48
- pEC50 (Human betaherpesvirus 5 [14]): 4.36
- pEC50 (Human betaherpesvirus 5 [15]): 5.14
- pEC50 (Human betaherpesvirus 5 [16]): 4.82
- pEC50 (Human betaherpesvirus 5 [17]): 4.28

Structure (SMILES): O=C(O)P(=O)(O)O [FOSCARNET]
- Ratio EC50 (Human alphaherpesvirus 2 [1]): 0.66
- pEC50 (Human alphaherpesvirus 2 [3]): 3.39
- pEC50 (Human alphaherpesvirus 2 [5]): 3.41
- pEC50 (Human alphaherpesvirus 2 [8]): 3.17

Structure (SMILES): Nc1nc(=O)n([C@H]2C[C@H](O)[C@@H](CO)S2)cc1Br
- pIC50 (HFF): < 4.00
- Ratio CC50/EC50 [10]: > 6.7
- CC50 at 72 h [7]: > 100 µM
- pEC50 (Human alphaherpesvirus 2 [8]): 4.82

Structure (SMILES): O=c1[nH]c(=O)n([C@H]2C[C@H](O)[C@@H](CO)S2)cc1Br
- Ratio CC50/EC50 [10]: > 21
- CC50 at 72 h [7]: > 100 µM
- pEC50 (Human alphaherpesvirus 2 [8]): 5.32

Structure (SMILES): Cc1cn([C@H]2C[C@H](O)[C@@H](CO)S2)c(=O)[nH]c1=O [4'-THIOTHYMIDINE]
- pIC50 (HFF): > 7.52
- Ratio CC50/EC50 [10]: > 500
- CC50 at 72 h [7]: > 100 µM
- pEC50 (Human alphaherpesvirus 2 [8]): 6.70

Structure (SMILES): O=c1[nH]c(=O)n([C@H]2C[C@H](O)[C@@H](CO)O2)cc1I [IDOXURIDINE]
- Ratio EC50 (Human alphaherpesvirus 2 [1]): 42
- pEC50 (Human alphaherpesvirus 2 [3]): < 4.00
- pEC50 (Human alphaherpesvirus 2 [5]): 4.11
- pEC50 (Human alphaherpesvirus 2 [8]): 5.62

Structure (SMILES): O=c1[nH]c(=O)n([C@H]2C[C@H](O)[C@@H](CO)S2)cc1C(F)(F)F
- pIC50 (HFF): 7.00
- Ratio CC50/EC50 [10]: > 330
- CC50 at 72 h [7]: > 100 µM
- pEC50 (Human alphaherpesvirus 2 [8]): 6.52

Structure (SMILES): Nc1nc2c(ncn2COCCO)c(=O)[nH]1 [ACYCLOVIR]
- Ratio EC50 (Human alphaherpesvirus 2 [1]): >100
- pEC50 (Human alphaherpesvirus 2 [3]): < 3.36
- pIC50 (HFF): < 3.35
- pEC50 (Human alphaherpesvirus 2 [5]): < 4.00
- pEC50 (Human alphaherpesvirus 1 [18]): 4.92
- pEC50 (Human alphaherpesvirus 1 [19]): 6.22
- pEC50 (Human alphaherpesvirus 1 [20]): 5.36
- pEC50 (Human alphaherpesvirus 2 [21]): 5.31
- pEC50 (Human alphaherpesvirus 1 [22]): 7.10
- pEC50 (Human alphaherpesvirus 1 [23]): 7.96
- CC50 at 72 h [7]: > 444 µM
- pEC50 (Human alphaherpesvirus 2 [8]): 5.52
- pEC50 (Human alphaherpesvirus 2 [24]): 5.18
- pEC50 (Human alphaherpesvirus 2 [25]): 5.02
- pEC50 (Human alphaherpesvirus 2 [26]): 5.33
